Assay results reported in ChEMBL document CHEMBL1817572, “New, potent, selective, and short-acting peptidic V1a receptor agonists” (J Med Chem, 2011).
Numbered stars: 1 amine (or outer) side, 2 acyl side, 3 side chain; on linkers, the order of the positions; unused ones are H or OH. Bridge positions count the residues as written; N and C are the ends. Square brackets hold non-standard residues; d marks the D form. Peptide text beside a SMILES is read from it. Orn(Me) = CN(CCC[C@H](N[*:1])C(=O)[*:2])[*:3]; Ala(cPent) = N[C@@H](CC1CCCC1)C(=O)O; Orn(Pr) = CCCNCCC[C@H](N)C(=O)O; 3Thi = N[C@@H](Cc1ccsc1)C(=O)O; Orn = NCCC[C@H](N)C(=O)O; Dab = NCC[C@H](N)C(=O)O

Assays:
[1] = molecular target: Vasopressin V1a/V2 (Homo sapiens) (UniProt P30518+P37288); assay: Selectivity ratio of EC50 for human vasopressin V2 receptor to EC50 for human vasopressin V1a receptor
Chain of Vasopressin V1a/V2 (Homo sapiens) (P30518 whole entry, looked up): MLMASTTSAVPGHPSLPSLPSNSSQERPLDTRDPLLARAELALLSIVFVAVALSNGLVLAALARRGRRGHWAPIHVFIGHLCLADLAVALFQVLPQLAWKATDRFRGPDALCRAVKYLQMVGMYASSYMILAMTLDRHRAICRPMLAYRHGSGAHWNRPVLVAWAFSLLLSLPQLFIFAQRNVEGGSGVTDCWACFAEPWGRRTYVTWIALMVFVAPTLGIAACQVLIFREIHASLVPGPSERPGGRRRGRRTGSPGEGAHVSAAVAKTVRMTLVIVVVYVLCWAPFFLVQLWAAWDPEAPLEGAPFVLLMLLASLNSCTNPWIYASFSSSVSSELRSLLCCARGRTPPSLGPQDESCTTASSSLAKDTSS
Chain of Vasopressin V1a/V2 (Homo sapiens) (P37288 whole entry, looked up): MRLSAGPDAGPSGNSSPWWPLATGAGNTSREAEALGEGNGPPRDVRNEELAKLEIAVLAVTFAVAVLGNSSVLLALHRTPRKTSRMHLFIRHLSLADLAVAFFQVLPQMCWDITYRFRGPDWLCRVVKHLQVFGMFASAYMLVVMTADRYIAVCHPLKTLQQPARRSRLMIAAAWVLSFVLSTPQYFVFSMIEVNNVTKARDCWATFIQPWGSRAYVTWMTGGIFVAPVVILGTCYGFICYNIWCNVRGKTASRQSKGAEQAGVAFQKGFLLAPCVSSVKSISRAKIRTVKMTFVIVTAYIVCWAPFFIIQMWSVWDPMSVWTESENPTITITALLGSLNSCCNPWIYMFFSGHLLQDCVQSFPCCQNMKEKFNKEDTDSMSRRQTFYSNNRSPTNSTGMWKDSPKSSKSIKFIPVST

Vasopressin V1a receptor [2] = molecular target: Vasopressin V1a receptor (Homo sapiens, UniProt P37288); assay: Agonist activity at recombinant human vasopressin V1a receptor expressed in HEK293 cells by luciferase reporter gene assay; type: functional, cell-based; settings: read-out: EC50
Chain of Vasopressin V1a receptor (Homo sapiens, UniProt P37288) (P37288 whole entry): as the sequence (P37288 whole entry, looked up) above

Vasopressin V1b receptor = molecular target: T1, Vasopressin V1b receptor (Homo sapiens, UniProt P47901); assay: Agonist activity at recombinant human vasopressin V1b receptor expressed in Flp-In-293 cells by luciferase reporter gene assay; type: functional, cell-based; settings: read-out: EC50
T1 sequence (P47901 whole entry): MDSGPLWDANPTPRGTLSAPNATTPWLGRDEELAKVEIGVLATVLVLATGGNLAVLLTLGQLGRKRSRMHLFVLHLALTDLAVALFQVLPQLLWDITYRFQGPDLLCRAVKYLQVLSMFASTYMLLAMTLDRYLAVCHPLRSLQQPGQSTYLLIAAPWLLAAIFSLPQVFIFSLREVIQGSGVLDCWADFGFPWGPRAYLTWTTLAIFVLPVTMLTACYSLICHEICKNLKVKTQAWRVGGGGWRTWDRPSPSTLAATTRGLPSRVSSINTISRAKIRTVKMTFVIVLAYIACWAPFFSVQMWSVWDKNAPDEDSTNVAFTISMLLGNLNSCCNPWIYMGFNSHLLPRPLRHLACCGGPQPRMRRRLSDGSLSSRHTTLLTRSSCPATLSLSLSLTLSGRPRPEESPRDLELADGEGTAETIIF
Procedure, shortened: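 Reporter gene assays in HEK293 cells transiently cotransfected with V1a (human or rat) or human V2 receptor vector plus NFAT-luciferase (V1a) or CRE-luciferase (V2) reporter; V1b in Flp-In-293 stably expressing receptor, OT in CHO-K1 stably expressing receptor, both transiently transfected with NFAT-luciferase. Two days post-transfection, peptides added for 5 h at 37 °C, lysis with luciferin, luminescence read.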

Vasopressin V2 receptor [3] = molecular target: T2, Vasopressin V2 receptor (Homo sapiens, UniProt P30518); assay: Agonist activity at recombinant human vasopressin V2 receptor expressed in HEK293 cells by luciferase reporter gene assay; type: functional, cell-based
T2 sequence (P30518 whole entry): as the sequence (P30518 whole entry, looked up) above

Oxytocin receptor = molecular target: T3, Oxytocin receptor (Homo sapiens, UniProt P30559); assay: Agonist activity at human OT receptor expressed in CHO-K1 cells by luciferase reporter gene assay; type: functional, cell-based
T3 sequence (P30559 whole entry): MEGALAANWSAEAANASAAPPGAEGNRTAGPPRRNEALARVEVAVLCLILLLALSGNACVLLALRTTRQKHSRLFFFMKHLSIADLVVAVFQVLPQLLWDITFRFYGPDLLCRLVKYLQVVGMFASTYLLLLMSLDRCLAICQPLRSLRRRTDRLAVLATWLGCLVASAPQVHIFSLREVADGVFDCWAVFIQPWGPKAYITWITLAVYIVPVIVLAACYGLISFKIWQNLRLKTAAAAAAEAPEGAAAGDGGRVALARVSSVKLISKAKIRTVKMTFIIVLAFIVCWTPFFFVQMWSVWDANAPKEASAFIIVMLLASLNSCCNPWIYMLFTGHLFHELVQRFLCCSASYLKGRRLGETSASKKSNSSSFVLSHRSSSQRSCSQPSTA

Homo sapiens [4] = species on record: Homo sapiens; assay: Selectivity ratio of EC50 for human vasopressin V1b receptor to EC50 for human vasopressin V1a receptor
Homo sapiens [5] = species on record: Homo sapiens; assay: Selectivity ratio of EC50 for human oxytocin receptor to EC50 for human vasopressin V1a receptor
Vasopressin V1a receptor [6] = molecular target: Vasopressin V1a receptor (Rattus norvegicus, UniProt P30560); assay: Agonist activity at recombinant rat vasopressin V1a receptor expressed in HEK293 cells by luciferase reporter gene assay; type: functional, cell-based; settings: read-out: EC50
Chain of Vasopressin V1a receptor (Rattus norvegicus, UniProt P30560) (P30560 whole entry): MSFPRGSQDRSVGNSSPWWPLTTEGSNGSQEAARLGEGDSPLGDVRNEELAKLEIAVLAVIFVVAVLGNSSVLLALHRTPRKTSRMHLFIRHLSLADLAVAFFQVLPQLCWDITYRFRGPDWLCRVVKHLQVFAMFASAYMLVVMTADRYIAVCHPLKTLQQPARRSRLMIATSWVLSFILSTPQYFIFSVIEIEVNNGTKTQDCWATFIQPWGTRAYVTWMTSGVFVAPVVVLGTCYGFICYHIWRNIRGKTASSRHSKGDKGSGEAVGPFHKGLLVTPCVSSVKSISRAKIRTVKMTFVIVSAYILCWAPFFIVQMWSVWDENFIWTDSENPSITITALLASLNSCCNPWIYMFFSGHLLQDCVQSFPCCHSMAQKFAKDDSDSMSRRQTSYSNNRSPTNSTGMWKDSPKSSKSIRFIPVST

Rattus norvegicus [7] = assay: Vasoconstriction in Wistar rat assessed as assessed as decay in vasopressive duration of action at 3 nmol/kg, iv bolus measured over 10 sec interval; type: functional
Procedure, shortened: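 Fasted male Wistar rats (206–340 g) under isoflurane, then thiobutabarbital 150 mg/kg ip, ventilated, 37–38 °C, with carotid pressure and jugular dosing. Dibenamine 1.8 mg/rat iv pretreatment. Sequence: iv boluses (0.5 mL/kg) of heparinized vehicle, then two reference doses of 0.1 nmol/kg, then two test doses; one matches the reference diastolic pressure rise. Relative duration = reference decay rate / test decay rate; mean ± SEM.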

Vasopressin V2 receptor [8] = molecular target: T2, Vasopressin V2 receptor; assay: Partial agonist activity at recombinant human vasopressin V2 receptor expressed in HEK293 cells by luciferase reporter gene assay; type: functional, cell-based
Procedure, shortened: (§1)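 Same luciferase reporter systems (OT in stable CHO-K1, V1b in stable Flp-In-293, each with transient NFAT-luciferase; V1a in HEK293 with NFAT-luciferase, V2 in HEK293 with CRE-luciferase). Peptides added for 5 h at 37 °C two days post-transfection, luminescence read. Partial agonism means efficacy <70%.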

[9] = molecular target: T4, Vasopressin V1b receptor (Homo sapiens) (UniProt P47901); assay: Partial agonist activity at recombinant human vasopressin V1b receptor expressed in Flp-In-293 cells by luciferase reporter gene assay; type: functional, cell-based; procedure, shortened: as §1
T4 sequence (whole entry): T1 sequence (P47901 whole entry)

[10] = molecular target: T5, Oxytocin receptor (Homo sapiens) (UniProt P30559); assay: Partial agonist activity at human OT receptor expressed in CHO-K1 cells by luciferase reporter gene assay; type: functional, cell-based; procedure, shortened: as §1
T5 sequence (whole entry): T3 sequence (P30559 whole entry)

Rattus norvegicus [11] = assay: Vasoconstriction in Wistar rat assessed as decay in vasopressive duration of action at 0.3 nmol/kg, iv bolus measured over 10 sec interval; type: functional; set-up: unit not given here

SMILES | Ratio EC50 [1] | EC50 (Vasopressin V1a receptor [2]) [nM] | EC50 (Vasopressin V1b receptor) [nM] | EC50 (Vasopressin V2 receptor [3]; hek293, read-out: EC50) [nM] | EC50 (Vasopressin V2 receptor [3]; read-out: pEC50 (converted)) [nM] | EC50 (Oxytocin receptor; cho-k1, read-out: EC50) [nM] | EC50 (Oxytocin receptor; read-out: pEC50 (converted)) [nM] | Ratio EC50 (Homo sapiens [4]) | Ratio EC50 (Homo sapiens [5]) | EC50 (Vasopressin V1a receptor [6]) [nM] | EC50 (Vasopressin V2 receptor [3]; read-out: EC50) [nM] | Efficacy (Vasopressin V2 receptor [8]) [%] | Efficacy [9] [%] | Time (Rattus norvegicus [7]) [unitless ratio] | EC50 (Oxytocin receptor; read-out: EC50) [nM] | Efficacy [10] [%] | Time (Rattus norvegicus [11])
CCNC(=O)C[C@@H]1NC(=O)[C@H]([C@@H](C)CC)NC(=O)[C@H](Cc2ccccc2)NC(=O)[C@@H](N)CSSC[C@@H](C(=O)N2CCC[C@H]2C(=O)N[C@@H](CCN)C(=O)NCC(N)=O)NC(=O)[C@H](CC(N)=O)NC1=O (H-CFID(NHEt)NCP[Dab]G-NH2; disulfide 1-6) | 590 | 2.7 | 21 | – | – | > 10000 | > 10000 | 7.7 | > 3700 | 4.8 | 1600 | < 70 | – | 1.3 | – | – | –
CCCNCCC[C@H](NC(=O)[C@@H]1CCCN1C(=O)[C@@H]1CSSC[C@H](N)C(=O)N[C@@H](Cc2ccccc2)C(=O)N[C@@H]([C@@H](C)CC)C(=O)N[C@@H](CCC(N)=O)C(=O)N[C@@H](CC(N)=O)C(=O)N1)C(=O)NCC(N)=O (H-CFIQNCP[Orn(Pr)]G-NH2; disulfide 1-6) | 660 | 0.21 | 38 | – | – | – | – | 180 | 150 | 0.1 | 140 | – | – | – | 32 | – | 1.9
CC[C@H](C)[C@@H]1NC(=O)[C@H](Cc2ccccc2)NC(=O)[C@@H](N)CSSC[C@@H](C(=O)N2CCC[C@H]2C(=O)N[C@@H](CCCNC)C(=O)NCC(N)=O)NC(=O)[C@H](CC(N)=O)NC(=O)[C@H](CCC(N)=O)NC1=O (H-CFIQNCP[Orn(Me)]G-NH2; disulfide 1-6) | 500 | 0.26 | 74 | – | – | – | – | 280 | 61 | 0.29 | 130 | – | – | – | 16 | < 70 | 2.6

More lines, main results first:

Ratio EC50 [1] | EC50 (Vasopressin V1a receptor [2]) [nM] | EC50 (Vasopressin V1b receptor) [nM] | EC50 (Vasopressin V2 receptor [3]; hek293, read-out: EC50) [nM] | EC50 (Vasopressin V2 receptor [3]; read-out: pEC50 (converted)) [nM] | EC50 (Oxytocin receptor; cho-k1, read-out: EC50) [nM] | EC50 (Oxytocin receptor; read-out: pEC50 (converted)) [nM] | Ratio EC50 (Homo sapiens [4]) | Ratio EC50 (Homo sapiens [5]) | EC50 (Vasopressin V1a receptor [6]) [nM] | EC50 (Vasopressin V2 receptor [3]; read-out: EC50) [nM] | Efficacy (Vasopressin V2 receptor [8]) [%] | Efficacy [9] [%] | SMILES | Time (Rattus norvegicus [7]) [unitless ratio] | EC50 (Oxytocin receptor; read-out: EC50) [nM] | Efficacy [10] [%] | Time (Rattus norvegicus [11])
> 7100 | 1.4 | 29 | > 10000 | > 10000 | > 10000 | > 10000 | 20 | > 7100 | 8.2 | – | – | – | CC[C@H](C)[C@@H]1NC(=O)[C@H](Cc2ccccc2)NC(=O)[C@@H](N)CSSC[C@@H](C(=O)N2CCC[C@H]2C(=O)N[C@@H](CCCN)C(=O)NCC(N)=O)NC(=O)[C@H](CC(N)=O)NC(=O)[C@H](CC(N)=O)NC1=O (H-CFINNCP[Orn]G-NH2; disulfide 1-6) | 1.4 | – | – | –
320 | 0.61 | 50 | – | – | – | – | 81 | 49 | – | 200 | – | < 70 | CC[C@H](C)[C@@H]1NC(=O)[C@H](Cc2ccsc2)NC(=O)[C@@H](N)CSSC[C@@H](C(=O)N2CCC[C@H]2C(=O)N[C@@H](CCN)C(=O)NCC(N)=O)NC(=O)[C@H](CC(N)=O)NC(=O)[C@H](CCC(N)=O)NC1=O (H-C[3Thi]IQNCP[Dab]G-NH2; disulfide 1-6) | – | 30 | < 70 | –
1500 | 0.8 | 20 | – | – | > 10000 | > 10000 | 25 | > 12000 | 4.2 | 1200 | – | – | CC[C@H](C)[C@@H]1NC(=O)[C@H](CC2CCCC2)NC(=O)[C@@H](N)CSSC[C@@H](C(=O)N2CCC[C@H]2C(=O)N[C@@H](CCN)C(=O)NCC(N)=O)NC(=O)[C@H](CC(N)=O)NC(=O)[C@H](CCC(N)=O)NC1=O (H-C[Ala(cPent)]IQNCP[Dab]G-NH2; disulfide 1-6) | 2.3 | – | – | –
